Compound activity from PubChem.
GPR7 antagonist – human neuropeptides B/W receptor 1 antagonism | AID 1861 | P48145 | inhibition, % at 4.4 µM | GPR7-expressing cells, fluorescence antagonist assay | 290,000 compounds, 1.1% hits; in the data active = inhibition above about 16%, passing the limit was not always enough;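 note: cells stimulated with the agonist NPW; 0% = agonist with vehicle and 100% = vehicle without agonist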
OX1R antag-1 – blocks the human orexin 1 receptor | O43613 | OX1R-expressing cells, FRET antagonist read-out | inhibition, % at 6.6 µM | 330,000 compounds, 1.8% hits | AID 485270; in the data active = inhibition mostly above about 38%, no sharp cut-off; inactive = mostly below about 40%;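 note: 0% = agonist challenge alone and 100% = reference antagonist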
Target sequence (O43613 whole entry, looked up): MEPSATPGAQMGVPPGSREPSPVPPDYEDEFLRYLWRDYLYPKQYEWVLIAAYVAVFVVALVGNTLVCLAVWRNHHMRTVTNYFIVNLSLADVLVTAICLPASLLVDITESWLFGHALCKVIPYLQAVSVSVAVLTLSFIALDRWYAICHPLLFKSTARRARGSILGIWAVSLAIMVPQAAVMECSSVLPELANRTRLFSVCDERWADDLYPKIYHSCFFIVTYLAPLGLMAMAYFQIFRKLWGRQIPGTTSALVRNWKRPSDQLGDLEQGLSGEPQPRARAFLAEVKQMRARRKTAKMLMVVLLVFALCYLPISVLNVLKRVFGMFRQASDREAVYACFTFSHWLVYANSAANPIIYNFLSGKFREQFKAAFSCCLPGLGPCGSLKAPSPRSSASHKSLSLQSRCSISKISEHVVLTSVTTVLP
TAAR1 antagonist – human TAAR1 antagonism; CHO RD-HGA16 TAAR1, Fluo-8 calcium fluorescence, antagonist; inhibition, % at 3 µM; 360,000 compounds, 1.5% hits; AID 624466;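 active = inhibition above a per-plate cutoff, the mean inhibition of test compounds on that plate plus 3 SD, cut at about 49% in these data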;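 note: 0% = DMSO plus EC80 beta-PEA response and 100% = DMSO alone without agonist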
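Test system: CHO RD-HGA16 cells bearing hTAAR1 | Reagent: β-PEA, EC80 | Compound dosing: 3 µM, single point | Schedule: Dye loading 75 min at 37 °C, then 30 min room temperature | Signal: Calcium fluorescence with Fluo-8 | Evaluation: Percent inhibition of PEA-evoked calcium signal, max/basal emission ratio | Control set: DMSO-only wells and EC80 β-PEA-stimulated wells | Repeats: Singlicate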
OX1R antag-2 – human HCRTR1 antagonism. CHO/OX1R cells, Fluo-8 calcium fluorescence, orexin A. inhibition, % at 5 µM. 330,000 compounds, 0.43% hits;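 active = inhibition above its plate's threshold, mean inhibition of all tested compounds on the plate plus 3 SD, cut at about 37% in these data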;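 note: 0% = orexin A challenge wells and 100% = SB-334867-A antagonist wells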
CHO parental Ca – signal in parental CHO cells, OX1R antagonist counter-screen | parental CHO-K1, ATP-induced calcium, Fluo-8 fluorescence | inhibition, % at 5.6 µM | 330,000 compounds, 0.63% hits | AID 463079;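 active = inhibition above that plate's mean sample inhibition plus 3 SD, cut at about 26% in these data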;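 note: 0% = ATP-challenged DMSO wells and 100% = DMSO wells without ATP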
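Material: Parental CHO cells | Reagent: ATP | Compound dosing: Single nominal dose of 5.6 µM per compound | Detection: Intracellular calcium via Fluo-8 no-wash fluorescent dye | Read-out: % inhibition of ATP-induced calcium mobilization | Benchmarks: Low control ATP plus DMSO, high control DMSO only | Replicates: Singlicate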
TAAR1 agonist – human TAAR1 agonism | Q96RJ0 | CHO RD-HGA16 TAAR1, Fluo-8 calcium fluorescence; vehicle wells 0%, saturating PEA agonist 100% | activation, % at 3 µM | 360,000 compounds, 0.99% hits;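 active = activation above the mean activation of all test compounds in the run plus 3 SD, cut at about 38% in these data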
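Repeats: no replicates (n 1) | Material: CHO-derived RD-HGA16 cells with stable Gα16 and human TAAR1 | Technique: Kinetic Fluo-8 calcium fluorescence | Schedule: 17-24 h seeding, 75 min 37 °C dye, 30 min RT | Evaluation: % activation from peak over basal fluorescence ratio, DMSO-to-PEA scaled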
Active calls of the source: *; · = not tested or not shown; ! = not confirmed by another sample. A selection: hits, their analogues and other compounds. The true share with any hit is near 4.6%.

SMILES | GPR7 antagonist | OX1R antag-1 | TAAR1 antagonist | OX1R antag-2 | CHO parental Ca | TAAR1 agonist
CC1=CC(C)(C)N(S(=O)(=O)c2ccc(F)cc2)c2ccccc21 | -3 | 29 | -10 | -14 | -17 | 4
O=C(Cc1ccc(Br)cc1)N1CCN(c2ccccc2O)CC1 | 8 | 15 | 2 | -28 | -10 | 8
Clc1ccc(CNCc2cccs2)c(Cl)c1 | -6 | 5 | 15 | -8 | -3 | 3
O=C(COC(=O)c1cc([N+](=O)[O-])ccc1N1CCOCC1)NC1CCCCC1 | · | 53* | -20 | -28 | -20 | 2
COc1ccccc1CNC(=O)COC(=O)/C=C/c1cccs1 | 19* | 11 | -6 | -8 | -6 | 1
O=C(O)c1ccc(N/N=C/C=C/c2ccc([N+](=O)[O-])o2)cc1 | -2 | 63 | 42 | 49* | 52* | 33
Cc1cc(C(=O)Nc2c(C)nn(Cc3c(Cl)cccc3Cl)c2C)no1 | -17 | 15 | -4 | -8 | -4 | 13
O=C(C[C@H]1C/C=C\CC[C@H](Cc2ccc(F)cc2)C(=O)O[C@H](c2ccccc2)CNC1=O)N[C@H](CO)Cc1ccccc1 | · | 10 | 55* | 21 | -13 | 12
Cc1c(NS(=O)(=O)c2cccc3nsnc23)c(=O)n(-c2ccccc2)n1C | -10 | 77* | 11 | -12 | -11 | 0
CNC[C@H]1Oc2c(NS(=O)(=O)c3ccccc3)cccc2C(=O)N([C@H](C)CO)C[C@@H]1C | · | 7 | 0 | -17 | 3 | 4
O=C(CSc1ccccc1)Nc1nnc(C2CC2)s1 | 15 | 21 | -24 | -4 | 30* | 8
Cc1ccc2cc(C3CC(c4cccs4)=NN3S(C)(=O)=O)c(Cl)nc2c1 (stereo not drawn) | -5 | 22 | -11 | -20 | -18 | 4
O=C(N/N=C/c1ccncc1)c1ccc(COc2cccc3cccnc23)cc1 | 1 | 24 | 40 | -13 | -13 | 7
Cc1c(C(=O)NCc2ccco2)sc2nc(-c3ccccc3)cn12 | 1 | 23 | 14 | -12 | -10 | 8
Cc1cccc(NC(=O)c2ccc(Cl)c(S(=O)(=O)N3CCc4ccccc43)c2)n1 | · | 35* | 16 | 27 | -14 | 2
Cc1ccccc1OCC(O)Cn1c(=N)n(Cc2ccccc2)c2ccccc21 (stereo not drawn) | 35* | -6 | 2 | 29 | 39* | 33
CC(C)OCC(O)CN1CCN(CCN2C(=O)c3cccc4cccc(c34)C2=O)CC1 (stereo not drawn) | -2 | 41* | -8 | -30 | -8 | 1
Cc1cc(=O)oc(C)c1C(=O)NCC1COc2ccccc2O1 (stereo not drawn) | -3 | 2 | -11 | 1 | -9 | 40*
Cc1ccsc1-c1nc(CSCC(=O)N2CCN(c3ccccc3)CC2)c(C)o1 | 11 | 38* | 18 | -16 | 3 | -1
C=CCn1c(=N)c(C(=O)NCCCOC)cc2c(=O)n3cc(C)ccc3nc21 | -6 | 58* | -2 | -10 | -10 | 4
Fc1ccc(N/N=C/c2ccncc2)c(F)c1 | -3 | 7 | -14 | -9 | 0 | 10
C[n+]1c(-c2ccccc2)sc([S-])c1-c1ccccc1 | · | 15 | -14 | -23 | 40* | -2
COc1ccc(S(=O)(=O)N2CCC[C@H]2C(=O)NC2=NCCS2)cc1 | -3 | 34 | 2 | -5 | -7 | 11
CC1CCC(C(C)C)C(OC(=O)COC(=O)c2cccn2C)C1 (stereo not drawn) | 10 | 15 | 36 | -15 | -12 | 6
Cc1ccccc1OCC(=O)N(Cc1nc(-c2ccccc2)no1)C(C)C | -7 | 62* | 3 | 5 | 25 | 2
SMILES | GPR7 antagonist | OX1R antag-1 | TAAR1 antagonist | OX1R antag-2 | CHO parental Ca | TAAR1 agonist
CCOCCCNS(=O)(=O)c1ccccc1 | 2 | 10 | 9 | -9 | -5 | 3
Cc1cccc(C)c1OCC(=O)N(Cc1ccc(N(C)C)cc1)C1CCS(=O)(=O)C1 (stereo not drawn) | -13 | 11 | -24 | -22 | -17 | 4
CCN1CCN(Cc2ccc(NC(=O)c3cc(NC(=O)c4cc5cccc(OC)c5o4)cc(OC)c3)cc2C(F)(F)F)CC1 | · | 21 | 59*! | -19 | -3 | 11
CC(=O)C1(C)C(=O)N(c2ccc(F)cc2)C(=O)N1c1ccc(F)cc1 (stereo not drawn) | · | · | -16 | · | · | 5
COCCNc1nc(NCCCN2CCCC2=O)c2sccc2n1 | · | · | -24 | · | · | 1
CC(C)Oc1ccc(C(=O)Nc2ncn[nH]2)cc1 | -12 | 0 | -8 | -16 | -12 | 0
O=[N+]([O-])c1ccc2nc(-c3ccc(Cl)cc3)[nH]c2c1 | 24* | 25 | 21 | 12 | 20 | 35
CC(C)CC(=O)N1CCC(N(CCc2ccccc2)Cc2ccccc2)CC1 | -12 | 6 | -46 | -35 | -22 | 0
COc1ccccc1N1CCN(C(=O)c2cc(C)oc2C)CC1 | -6 | 19 | 0 | -18 | -6 | 9
Nc1nc(Sc2ccc([N+](=O)[O-])cc2[N+](=O)[O-])n[nH]1 | -6 | 42* | -20 | -4 | -5 | 3
CC(=O)N1CCN(CC(=O)Nc2cc([N+](=O)[O-])ccc2Cl)CC1 | -7 | 58 | -4 | 0 | -10 | 0
O=C(NNc1nc(=O)c2cccnc2s1)c1ccccc1O | -4 | 18 | 9 | -17 | -9 | 2
C[C@@H]1COc2cccc(N3CCCCC3)c2S(=O)(=O)N1 | · | · | -4 | · | · | 0
COC(=O)Cc1ccc(OC(=O)CCS(=O)(=O)c2ccc(C)cc2)cc1 | · | 19 | -24 | -16 | 3 | -1
CC1CN(C(=O)c2ccc(S(=O)(=O)Nc3cccc(C(F)(F)F)c3)cc2)CC(C)O1 (stereo not drawn) | · | 1 | 17 | 2 | 12 | 59*
CCOc1ccccc1NC(=O)COC(=O)c1ccc(S(=O)(=O)N2CCCC2)cc1 | · | · | 59* | · | · | 12
O=C(CC(=O)N/N=C/c1ccccc1)NCc1ccccc1 | -5 | 17 | -4 | 9 | 8 | 21
COc1cc(/C=C/C(=O)OCC(=O)N(CC(C)C)c2c(N)n(Cc3ccccc3)c(=O)[nH]c2=O)ccc1O | · | · | 49* | · | · | 25
Cc1ccc(S(=O)(=O)NCc2ccncc2)cc1C | 8 | 64 | 26 | 41* | 33* | 5
O=C(O)Cn1c(O)c(C2=c3ccccc3=NC2=O)sc1=O | 2 | 47* | 12 | -9 | -3 | 0
O=c1oc(C2(O)CCCCC2)cc2ccc(Br)cc12 | · | 1 | 25 | -4 | -16 | 10
Cc1cc(SCC(=O)c2ccc(O)c(O)c2)nc2ccccc12 | 0 | 55 | -27 | 3 | 1 | 5
CC(C)(CNC(=S)NCCc1ccccc1)CNC(=S)NCCc1ccccc1 | 15 | · | 62* | · | · | 46*
